Data reported in ChEMBL document CHEMBL1144782, “Isoindolo[2,1-a]quinoxaline derivatives, novel potent antitumor agents with dual inhibition of tubulin polymerization and topoisomerase I” (2008).
Several values for one entry are separate records, joined by “and”; a condition that tells them apart may be missing. Equal values may be shown once.

How the values were obtained:
KM12 = experiment: Antitumor activity against human KM12 cells; assay type: functional; conditions: for TGI: read-out: pTGI (converted)
Summary of the method: (§1)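 Run by the NCI in its in vitro disease-oriented screen of about 60 human tumour cell lines. For each line it reports pGI50 (50% net growth inhibition), pTGI (total growth inhibition) and pLC50 (50% net cell death), each as –log molar concentration. Where an effect was not reached within the tested range, the highest tested concentration was used.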

MCF7 [1] = experiment: Growth inhibition of human multidrug-resistant MCF7 cells after 72 hrs by MTT assay; assay type: functional; conditions: MCF7, 72 h
Summary of the method: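 Growth inhibition by MTT after 72 h incubation. Resistant sublines: LoVoDoxo and MCF-7 MDR were kept in 0.1 µg/mL doxorubicin; CEMVbl-100 was selected against vinblastine. GI50 given as mean ± SEM of three independent experiments. Resistance index is resistant-line GI50 over parental GI50.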

OVCAR-4 = experiment: Antitumor activity against human OVCAR4 cells; assay type: functional; conditions: for TGI: read-out: pTGI (converted); summary of the method: as §1
MOLT-4 = experiment: Antitumor activity against human MOLT4 cells; assay type: functional; conditions: for TGI: read-out: pTGI (converted); summary of the method: as §1
SF-268 = experiment: Antitumor activity against human SF268 cells; assay type: functional; conditions: for CC50: read-out: Log LC50 (the source's name) (converted); for TGI: read-out: pTGI (converted); summary of the method: as §1
OVCAR-5 = experiment: Antitumor activity against human OVCAR5 cells; assay type: functional; conditions: for TGI: read-out: pTGI (converted); summary of the method: as §1
SR = experiment: Antitumor activity against human SR cells; assay type: functional; conditions: for TGI: read-out: pTGI (converted)
Summary of the method: (§2)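 NCI 60-cell-line screen. Parameters were GI50 (50% net growth inhibition), TGI and LC50, each reported as –log molar concentration. Where an effect was not reached within the tested range, the highest tested concentration was used in the calculation.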

DU-145 = experiment: Antitumor activity against human DU145 cells; assay type: functional; conditions: for CC50: Homo sapiens, DU-145, read-out: Log LC50 (the source's name) (converted); summary of the method: as §1
T47D = experiment: Antitumor activity against human T47D cells; assay type: functional; conditions: for TGI: read-out: pTGI (converted); summary of the method: as §2
HCT-15 = experiment: Antitumor activity against human HCT15 cells; assay type: functional; conditions: for CC50: read-out: Log LC50 (the source's name) (converted); for TGI: read-out: pTGI (converted); summary of the method: as §1
[2] = Antitumor activity against human […] cells; assay type: functional; conditions: for TGI: read-out: pTGI (converted); summary of the method: as §1
ACHN = experiment: Antitumor activity against human ACHN cells; assay type: functional; conditions: for TGI: read-out: pTGI (converted); summary of the method: as §1
SK-MEL-5 = experiment: Antitumor activity against human SKMEL5 cells; assay type: functional; conditions: for TGI: read-out: pTGI (converted); summary of the method: as §1
Tubulin (Sus scrofa) = Tubulin (Sus scrofa) (UniProt P02554+P02550); experiment: Inhibition of pig brain tubulin polymerization
Tubulin (Sus scrofa), sequence (P02550 whole entry, looked up): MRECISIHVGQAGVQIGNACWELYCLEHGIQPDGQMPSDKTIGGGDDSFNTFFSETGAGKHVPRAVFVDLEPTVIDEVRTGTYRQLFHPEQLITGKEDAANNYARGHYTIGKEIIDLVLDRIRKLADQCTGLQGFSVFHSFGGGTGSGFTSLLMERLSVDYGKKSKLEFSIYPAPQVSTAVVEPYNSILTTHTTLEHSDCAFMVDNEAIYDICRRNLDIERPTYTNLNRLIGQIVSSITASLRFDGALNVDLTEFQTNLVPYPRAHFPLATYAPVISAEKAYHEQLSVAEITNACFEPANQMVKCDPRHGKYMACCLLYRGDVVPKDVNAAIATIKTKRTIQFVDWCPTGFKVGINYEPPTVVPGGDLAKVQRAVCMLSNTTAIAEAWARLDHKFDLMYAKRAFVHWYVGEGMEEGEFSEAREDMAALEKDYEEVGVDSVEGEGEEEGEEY
Tubulin (Sus scrofa), sequence (P02554 whole entry, looked up): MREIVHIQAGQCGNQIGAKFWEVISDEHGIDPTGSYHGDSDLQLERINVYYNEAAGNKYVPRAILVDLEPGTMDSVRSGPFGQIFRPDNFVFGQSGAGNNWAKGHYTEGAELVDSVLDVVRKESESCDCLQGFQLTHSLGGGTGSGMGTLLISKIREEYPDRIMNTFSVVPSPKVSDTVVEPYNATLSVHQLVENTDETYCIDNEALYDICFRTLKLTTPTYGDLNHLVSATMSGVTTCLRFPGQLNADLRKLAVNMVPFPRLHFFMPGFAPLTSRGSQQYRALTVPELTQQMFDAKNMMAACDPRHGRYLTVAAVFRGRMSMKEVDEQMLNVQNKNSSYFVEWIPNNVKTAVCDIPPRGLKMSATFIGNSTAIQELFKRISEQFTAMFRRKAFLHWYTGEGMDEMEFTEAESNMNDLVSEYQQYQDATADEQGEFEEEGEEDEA

SNB-75 = experiment: Antitumor activity against human SNB75 cells; assay type: functional; conditions: for TGI: read-out: pTGI (converted); summary of the method: as §1
NCI-H522 = experiment: Antitumor activity against human NCI-H522 cells; assay type: functional; conditions: for CC50: read-out: Log LC50 (the source's name) (converted); for TGI: read-out: pTGI (converted); summary of the method: as §1
EKVX = experiment: Antitumor activity against human EKVX cells; assay type: functional; conditions: for TGI: read-out: pTGI (converted); summary of the method: as §1
M14 = experiment: Antitumor activity against human M14 cells; assay type: functional; conditions: for CC50: read-out: Log LC50 (the source's name) (converted); for TGI: read-out: pTGI (converted); summary of the method: as §1
RPMI-8226 = experiment: Antitumor activity against human RPMI8226 cells; assay type: functional; conditions: for CC50: read-out: Log LC50 (the source's name) (converted); for TGI: read-out: pTGI (converted); summary of the method: as §1
HCT-116 = experiment: Antitumor activity against human HCT116 cells; assay type: functional; conditions: for TGI: read-out: pTGI (converted); summary of the method: as §1
HOP-62 = experiment: Antitumor activity against human HOP62 cells; assay type: functional; conditions: for TGI: read-out: pTGI (converted); summary of the method: as §1
SF-539 = experiment: Antitumor activity against human SF539 cells; assay type: functional; conditions: for TGI: read-out: pTGI (converted); summary of the method: as §1
U-251 = experiment: Antitumor activity against human U251 cells; assay type: functional; conditions: for CC50: read-out: Log LC50 (the source's name) (converted); for TGI: read-out: pTGI (converted); summary of the method: as §2
MCF7 [3] = experiment: Antitumor activity against human MCF7 cells; assay type: functional; conditions: for TGI: read-out: pTGI (converted); summary of the method: as §1
LOX IMVI = experiment: Antitumor activity against human LOXIMVI cells; assay type: functional; conditions: for TGI: read-out: pTGI (converted); summary of the method: as §1
UO-31 = experiment: Antitumor activity against human UO31 cells; assay type: functional; summary of the method: as §2

Cc1cc2[nH]c(=O)c3c4ccccc4cn3c2cc1C
GI50 (KM12): 7.08 µM
LC50 (50% net cell death) (KM12): 52.5 µM
TGI (KM12): 21.4 µM
GI50 (MCF7 [1]): 9.2 µM
GI50 (OVCAR-4): 13.5 µM
LC50 (50% net cell kill) (OVCAR-4): 56.2 µM
TGI (OVCAR-4): 27.5 µM
GI50 (MOLT-4): 5.62 µM
LC50 (MOLT-4): 70.8 µM
TGI (MOLT-4): 19.5 µM
GI50 (SF-268): 15.5 µM
CC50 (SF-268): 69.2 µM
TGI (SF-268): 32.4 µM
GI50 (OVCAR-5): 13.8 µM
LC50 (50% net cell death) (OVCAR-5): 55 µM
TGI (OVCAR-5): 27.5 µM
GI50 (SR): 2.57 µM
LC50 (SR): 49 µM
TGI (SR): 5.75 µM
GI50 (DU-145): 13.8 µM and 30.2 µM
CC50 (DU-145): 64.6 µM
GI50 (T47D): 15.5 µM
LC50 (T47D): > 100 µM
TGI (T47D): 50.1 µM
GI50 (HCT-15): 6.17 µM
CC50 (HCT-15): 61.7 µM
TGI (HCT-15): 21.9 µM
GI50 [2]: 8.32 µM
LC50 [2]: 60.3 µM
TGI [2]: 23.4 µM
GI50 (ACHN): 10.2 µM
LC50 (50% net cell kill) (ACHN): 53.7 µM
TGI (ACHN): 23.4 µM
GI50 (SK-MEL-5): 13.5 µM
LC50 (SK-MEL-5): 64.6 µM
TGI (SK-MEL-5): 29.5 µM
Activity (Tubulin (Sus scrofa)): > 10 µM
GI50 (SNB-75; Homo sapiens, SNB-75): 15.5 µM
LC50 (SNB-75; Homo sapiens, SNB-75): 58.9 µM
TGI (SNB-75; Homo sapiens, SNB-75): 30.2 µM
GI50 (NCI-H522): 14.5 µM
CC50 (NCI-H522): 66.1 µM
TGI (NCI-H522): 30.9 µM
GI50 (EKVX): 13.5 µM
LC50 (50% net cell kill) (EKVX): 75.9 µM
TGI (EKVX): 31.6 µM
GI50 (M14): 13.5 µM
CC50 (M14): 52.5 µM
TGI (M14): 26.9 µM
GI50 (RPMI-8226): 6.76 µM
CC50 (RPMI-8226): > 100 µM
TGI (RPMI-8226): 29.5 µM
GI50 (HCT-116): 1.58 µM
LC50 (HCT-116): 6.17 µM
TGI (HCT-116): 3.09 µM
GI50 (HOP-62): 2.69 µM
LC50 (50% net cell death) (HOP-62): 28.8 µM
TGI (HOP-62): 8.13 µM
GI50 (SF-539): 11.2 µM
LC50 (50% net cell kill) (SF-539): 64.6 µM
TGI (SF-539): 26.9 µM
GI50 (U-251): 4.07 µM
CC50 (U-251): 47.9 µM
TGI (U-251): 14.1 µM
GI50 (MCF7 [3]): 11.7 µM
LC50 (50% net cell kill) (MCF7 [3]): > 100 µM
TGI (MCF7 [3]): > 100 µM
GI50 (LOX IMVI): 2.04 µM
LC50 (50% net cell kill) (LOX IMVI): 7.94 µM
TGI (LOX IMVI): 3.98 µM

O=c1[nH]c2ccccc2n2cc3ccccc3c12
GI50 (KM12): 19.1 µM
LC50 (50% net cell death) (KM12): 83.2 µM
TGI (KM12): 39.8 µM
GI50 (MCF7 [1]): 10.6 µM
GI50 (OVCAR-4): 7.24 µM
LC50 (50% net cell kill) (OVCAR-4): > 100 µM
TGI (OVCAR-4): 89.1 µM
GI50 (MOLT-4): 3.63 µM
LC50 (MOLT-4): > 100 µM
TGI (MOLT-4): 8.71 µM
GI50 (SF-268): 21.4 µM
CC50 (SF-268): > 100 µM
TGI (SF-268): 87.1 µM
GI50 (OVCAR-5): 10.5 µM
LC50 (50% net cell death) (OVCAR-5): > 100 µM
TGI (OVCAR-5): 35.5 µM
GI50 (SR): 2.88 µM
LC50 (SR): > 100 µM
TGI (SR): 7.76 µM
GI50 (DU-145): 7.59 µM and 38 µM
CC50 (DU-145): > 100 µM
GI50 (T47D): 7.41 µM
LC50 (T47D): > 100 µM
TGI (T47D): > 100 µM
GI50 (HCT-15): 3.31 µM
CC50 (HCT-15): 93.3 µM
TGI (HCT-15): 18.6 µM
GI50 [2]: 0.955 µM
LC50 [2]: 58.9 µM
TGI [2]: 10.2 µM
GI50 (ACHN): 1.82 µM
LC50 (50% net cell kill) (ACHN): 34.7 µM
TGI (ACHN): 7.24 µM
GI50 (SK-MEL-5): 1.91 µM
LC50 (SK-MEL-5): 60.3 µM
TGI (SK-MEL-5): 14.8 µM
Activity (Tubulin (Sus scrofa)): > 10 µM
GI50 (UO-31): 12.6 µM
CC50 (UO-31; read-out: Log LC50 (the source's name) (converted)): 56.2 µM
TGI (UO-31; read-out: pTGI (converted)): 26.9 µM
GI50 (SNB-75): 13.5 µM and 1.91 µM
LC50 (SNB-75; Homo sapiens, SNB-75): > 100 µM
TGI (SNB-75; Homo sapiens, SNB-75): 74.1 µM
GI50 (NCI-H522): 13.8 µM
CC50 (NCI-H522): 75.9 µM
TGI (NCI-H522): 32.4 µM
GI50 (EKVX): 4.79 µM
LC50 (50% net cell kill) (EKVX): > 100 µM
TGI (EKVX): 69.2 µM
GI50 (M14): 6.46 µM
CC50 (M14): 64.6 µM
TGI (M14): 22.9 µM
GI50 (RPMI-8226): 3.72 µM
CC50 (RPMI-8226): > 100 µM
TGI (RPMI-8226): 22.4 µM
GI50 (HCT-116): 2.14 µM
LC50 (HCT-116): 49 µM
TGI (HCT-116): 12.3 µM
GI50 (HOP-62): 4.37 µM
LC50 (50% net cell death) (HOP-62): 52.5 µM
TGI (HOP-62): 17.8 µM
GI50 (SF-539): 5.13 µM
LC50 (50% net cell kill) (SF-539): 75.9 µM
TGI (SF-539): 22.4 µM
GI50 (U-251): 3.24 µM
CC50 (U-251): 70.8 µM
TGI (U-251): 13.5 µM
GI50 (MCF7 [3]): 10.5 µM
LC50 (50% net cell kill) (MCF7 [3]): > 100 µM
TGI (MCF7 [3]): > 100 µM
GI50 (LOX IMVI): 3.02 µM
LC50 (50% net cell kill) (LOX IMVI): 85.1 µM
TGI (LOX IMVI): 12 µM
